The source of these data is article PMC8336483 (Chemical Science, 2021).

The subject of this series is MDA-MB-231 cells. The class given is cell-based, human. The note with it: 1 h incubation. The gist of the method: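 MDA-MB-231 cells incubated 1 h with fluorescent conjugates or linker-functionalised fluorescein, then analysed by fluorescence correlation spectroscopy in the cytoplasm. Probe hydrodynamic radii and cytoplasmic viscosity were first determined by FCS. Cytoplasmic diffusion coefficients came from autocorrelation curves and were compared with values predicted for free diffusion using a cytoplasm viscosity model.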

As for FAM-PEG, the “FCS autocorrelation of fluorescence signal in cells” value is recorded as “no autocorrelation of fluorescence signal was detected”.
